Consider two compounds from ChEMBL document CHEMBL1141109, “Synthesis of an estrogen receptor beta-selective radioligand: 5-[18F]fluoro-(2R,3S)-2,3-bis(4-hydroxyphenyl)pentanenitrile and comparison of in vivo distribution with 16alpha-[18F]fluoro-17beta-estradiol” (J Med Chem, 2005).

The nature of data set [1]: Biodistribution of [18F]FES in alpha estrogen receptor knock out mouse ovaries after 30 min; (n=3). Type of data set: ADME, organism-based, Female gonad. The following applies: in vivo, 0.5 h.
Data set [2] is described as follows: Biodistribution of [18F]-FES in alpha estrogen receptor knock out mouse bone after 2 h; (n=3). Type of data set: ADME, organism-based, Bone element. To be noted: in vivo. The method, boiled down:
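Female αERKO mice were rested 48 h after shipping and fed estrogen-free chow. They were staged by daily vaginal smears and studied in diestrus. Each received 13 µCi [18F]FES in 100 µL 10% ethanol/saline and was sacrificed at 30 min, 1 h or 2 h (n = 3 per time). Tissue uptake is given as %ID/g ± SD.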

Data set [3] in a line: Biodistribution of [18F]FES in beta estrogen receptor knock out mouse blood after 30 min; (n=3). Type of data set: ADME, organism-based. To be noted: in vivo, 0.5 h.
A short description of data set [4]: Biodistribution of [18F]-FES in beta estrogen receptor knock out mouse brain after 30 min; (n=3). The format is ADME, organism-based. To be noted: in vivo, 0.5 h. The method, boiled down: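 βERKO mice rested 48 h after shipping, fed estrogen-free chow and staged by vaginal smears. Repeated swabbing caused pseudopregnancy in some, so this group was studied in estrus. Mice given [18F]FES were sacrificed at 30 min (n = 3). Uptake is reported as %ID/g ± SD.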

The nature of data set [5]: Biodistribution of [18F]FES in beta estrogen receptor knock out mouse brain after 1 h; (n=3). Type of data set: ADME, organism-based. To be noted: in vivo.
A short description of data set [6]: Biodistribution of [18F]FES in beta estrogen receptor knock out mouse liver after 2 h; (n=3). The format is ADME, organism-based. The following applies: in vivo.
The nature of data set [7]: Biodistribution of [18F]FES in beta estrogen receptor knock out mouse muscle after 1 h; (n=3). Type of data set: ADME, organism-based, Muscle tissue. The following applies: in vivo.
Data set [8] in a line: Biodistribution of [18F]-FES in beta estrogen receptor knock out mouse thymus after 1 h; (n=3). Type of data set: ADME, organism-based. To be noted: in vivo. The gist of the method:
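Female βERKO mice in estrus were used because repeated swabbing had induced pseudopregnancy. They were fed estrogen-free chow. Each received 13 µCi [18F]FES in 100 µL 10% ethanol/saline and was sacrificed at 30 min, 1 h or 2 h (n = 3 each). Tissue uptake is given as %ID/g ± SD.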

Data set [9] in a line: Biodistribution of [18F]FES in alpha estrogen receptor knock out mouse uterus after 2 h; (n=3). To be noted: in vivo. Type of data set: ADME, organism-based.
Data set [10] is described as follows: Biodistribution of [18F]FEDPN in alpha estrogen receptor knock out mouse kidney after 30 min; (n=3). Type of data set: ADME, organism-based. The following applies: in vivo, 0.5 h. The method, boiled down: (§1)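 ERKO female mice (αERKO or βERKO), rested 48 h after shipping, placed on estrogen-free chow, and staged by daily vaginal smears. Injected in a nonestrous stage with 11 µCi [18F]FEDPN in 130 µL of 10% ethanol/saline. Killed at 30 min, 1 h or 2 h. Organs counted and reported as %ID/g ± SD, three animals per point.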

Data set [11] is described as follows: Biodistribution of [18F]FEDPN in alpha estrogen receptor knock out mouse spleen after 30 min; (n=3). Type of data set: ADME, organism-based. The following applies: in vivo, 0.5 h. The method, boiled down: (§2)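 αERKO and βERKO mice, staged by daily vaginal smears and kept on estrogen-free chow, were studied in a nonestrous stage. Each mouse received 11 μCi of tracer in 130 μL of 10% ethanol/saline. Mice were killed at 30 min, 1 h or 2 h (n = 3 each). Organs were removed, blotted, weighed and gamma-counted against an injectate standard. Uptake is given as %ID/g ± SD.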

Data set [12] is described as follows: Biodistribution of [18F]FEDPN in alpha estrogen receptor knock out mouse thymus after 30 min; (n=3). To be noted: in vivo, 0.5 h. The format is ADME, organism-based. The method, boiled down: as §2
Data set [13] is described as follows: Biodistribution of [18F]FEDPN in beta estrogen receptor knock out mouse uterus after 2 h; (n=3). Type of data set: ADME, organism-based. The following applies: in vivo. The method, boiled down:
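αERKO and βERKO mice were fed estrogen-free chow and staged by daily vaginal smears. Mice in a nonestrous stage each received 11 µCi tracer in 130 µL 10% ethanol/saline. Organs were taken at 30 min, 1 h or 2 h and gamma-counted. Uptake is expressed as %ID/g ± SD, three animals per point.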

Data set [14] in a line: Biodistribution of [18F]FEDPN in alpha estrogen receptor knock out mouse heart after 1 h; (n=3). Type of data set: ADME, organism-based. To be noted: in vivo. The gist of the method: as §1
The nature of data set [15]: Biodistribution of [18F]FEDPN in alpha estrogen receptor knock out mouse heart after 2 h; (n=3). The format is ADME, organism-based. The following applies: in vivo. The gist of the method:
as §1

Data set [16] in a line: Biodistribution of [18F]FEDPN in rat bone after 30 min when given in tail vein; (n=5). The format is ADME, organism-based, Bone element. To be noted: in vivo, iv, 0.5 h. The gist of the method: (§3)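 Immature female Sprague–Dawley rats (<25 days old) under isoflurane/O2 got 20 µCi tracer in 150 µL 20% ethanol/saline by tail vein. […] Rats were killed at 30 min, 1 h or 2 h. Organs were blotted, weighed and gamma-counted against an injectate standard. Data are %ID/g ± SD, five rats per point.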

Data set [17] is described as follows: Biodistribution of [18F]FEDPN in alpha estrogen receptor knock out mouse bone after 1 h; (n=3). Type of data set: ADME, organism-based, Bone element. To be noted: in vivo. The method, boiled down:
as §1

A short description of data set [18]: Biodistribution of [18F]FEDPN in alpha estrogen receptor knock out mouse bone after 2 h; (n=3). The format is ADME, organism-based, Bone element. The following applies: in vivo. The gist of the method: as §1
Data set [19] is described as follows: Biodistribution of [18F]FEDPN in alpha estrogen receptor knock out mouse lung after 2 h; (n=3). The format is ADME, organism-based. The following applies: in vivo. The method, boiled down: as §2
Data set [20] is described as follows: Biodistribution of [18F]-FEDPN in rat fat after 2 hr when given in tail vein; (n=5). Type of data set: ADME, organism-based, Adipose tissue. The following applies: in vivo, iv. The gist of the method:
(§4)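 Immature female Sprague–Dawley rats (<25 days old) anesthetized with isoflurane/O2. Given 20 µCi tracer by tail vein in 150 µL of 20% ethanol/saline. […] Killed at 30 min, 1 h or 2 h. Blood and organs blotted, weighed and gamma-counted against a standard dilution of the injectate. Reported as %ID/g ± SD, n=5.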

Data set [21] in a line: Biodistribution of [18F]-FEDPN in rat liver after 2 hr when given in tail vein; (n=5). Type of data set: ADME, organism-based. The following applies: in vivo, iv. The gist of the method: as §4
Data set [22] can be described thus: Biodistribution of [18F]-FEDPN in rat kidney after 2 hr when given in tail vein; (n=5). The following applies: in vivo, iv. The format is ADME, organism-based. The method, boiled down:
as §4

Data set [23] can be described thus: Biodistribution of [18F]FEDPN in rat muscle after 1 h when given in tail vein; (n=5). The format is ADME, organism-based, Muscle tissue. To be noted: in vivo, iv. The method, boiled down: as §3
A short description of data set [24]: Biodistribution of [18F]-FEDPN in rat thymus after 1 hr when given in tail vein; (n=5). Type of data set: ADME, organism-based. The following applies: in vivo, iv. The method, boiled down: as §4
A short description of data set [25]: Biodistribution of [18F]-FEDPN in rat thymus after 2 hr when given in tail vein; (n=5). Type of data set: ADME, organism-based. To be noted: in vivo, iv. The gist of the method: as §4
Data set [26] is described as follows: Biodistribution of [18F]FEDPN in rat kidney after 30 min when given in tail vein; (n=5). Type of data set: ADME, organism-based. To be noted: in vivo, iv, 0.5 h. The gist of the method:
as §3

Data set [27] in a line: Biodistribution of [18F]-FEDPN in rat lung after 1 hr block when given in tail vein; (n=5). The format is ADME, organism-based. To be noted: in vivo, iv. The gist of the method: as §4
Data set [28] is described as follows: Biodistribution of [18F]FEDPN in rat ovaries after 30 min when given in tail vein; (n=5). Type of data set: ADME, organism-based, Female gonad. To be noted: in vivo, iv, 0.5 h. The method, boiled down:
as §3

The nature of data set [29]: Biodistribution of [18F]-FEDPN in rat kidney after 1 hr block when given in tail vein; (n=5). Type of data set: ADME, organism-based. The following applies: in vivo, iv. The method, boiled down:
as §4

The nature of data set [30]: Biodistribution of [18F]FEDPN in beta estrogen receptor knock out mouse fat after 30 min; (n=3). The following applies: in vivo, 0.5 h. The format is ADME, organism-based, Adipose tissue. The method, boiled down: as §2
A short description of data set [31]: Biodistribution of [18F]FEDPN in beta estrogen receptor knock out mouse muscle after 2 h; (n=3). Type of data set: ADME, organism-based, Muscle tissue. To be noted: in vivo. The gist of the method:
as §2

A short description of data set [32]: Biodistribution of [18F]FEDPN in alpha estrogen receptor knock out mouse bone after 30 min; (n=3). Type of data set: ADME, organism-based, Bone element. To be noted: in vivo, 0.5 h. The method, boiled down:
as §1

Data set [33] concerns the target Estrogen receptor (Mus musculus) (UniProt O08537+P19785). Description: Ratio of [18F]FEDPN uptake in ovaries of ERbeta KO-mouse and ERalpha KO-mouse (nonestrus) after 2 hr.

Sequence of Estrogen receptor (Mus musculus) (O08537 whole entry, looked up): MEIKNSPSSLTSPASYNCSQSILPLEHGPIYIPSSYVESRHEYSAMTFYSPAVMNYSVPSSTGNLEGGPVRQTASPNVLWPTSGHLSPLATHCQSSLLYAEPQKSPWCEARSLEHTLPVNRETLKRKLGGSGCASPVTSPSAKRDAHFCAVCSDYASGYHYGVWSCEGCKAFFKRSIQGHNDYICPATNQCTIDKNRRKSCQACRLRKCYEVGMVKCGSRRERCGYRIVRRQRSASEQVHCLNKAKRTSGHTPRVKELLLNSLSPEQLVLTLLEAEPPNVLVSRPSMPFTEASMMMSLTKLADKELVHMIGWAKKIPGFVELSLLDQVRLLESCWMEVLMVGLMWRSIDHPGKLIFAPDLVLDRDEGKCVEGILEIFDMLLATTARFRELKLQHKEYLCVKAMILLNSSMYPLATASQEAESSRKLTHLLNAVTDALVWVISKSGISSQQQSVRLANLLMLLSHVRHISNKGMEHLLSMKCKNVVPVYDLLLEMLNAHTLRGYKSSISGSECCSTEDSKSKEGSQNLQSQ
Sequence of Estrogen receptor (Mus musculus) (P19785 whole entry, looked up): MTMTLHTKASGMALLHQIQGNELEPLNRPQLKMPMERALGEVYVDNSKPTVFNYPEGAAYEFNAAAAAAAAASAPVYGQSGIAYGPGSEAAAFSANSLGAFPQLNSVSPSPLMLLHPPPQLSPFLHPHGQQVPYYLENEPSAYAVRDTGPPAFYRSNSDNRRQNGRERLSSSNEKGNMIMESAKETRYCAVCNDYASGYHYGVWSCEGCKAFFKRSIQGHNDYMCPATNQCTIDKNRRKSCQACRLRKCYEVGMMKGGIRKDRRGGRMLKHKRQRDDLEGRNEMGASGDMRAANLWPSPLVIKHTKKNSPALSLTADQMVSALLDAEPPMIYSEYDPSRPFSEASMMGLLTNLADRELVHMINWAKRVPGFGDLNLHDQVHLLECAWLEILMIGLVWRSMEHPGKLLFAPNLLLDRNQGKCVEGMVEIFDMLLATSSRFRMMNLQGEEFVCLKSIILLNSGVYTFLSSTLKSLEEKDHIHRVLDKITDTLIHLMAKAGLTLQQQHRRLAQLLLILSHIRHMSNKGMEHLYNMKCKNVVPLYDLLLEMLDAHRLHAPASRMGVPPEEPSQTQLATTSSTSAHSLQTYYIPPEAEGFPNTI

For `C[C@]12CC[C@@H]3c4ccc(O)cc4CC[C@H]3[C@@H]1C[C@@H](F)[C@@H]2O` [FLUOROESTRADIOL], the Biodistribution in data set [1] came out at 2.52 %ID/g; in data set [2], 0.23 %ID/g; in data set [3], 0.67 %ID/g; in data set [4], 0.71 %ID/g; in [5] it was 0.35 %ID/g; in data set [6] it was 4.54 %ID/g. Moreover, the Biodistribution in data set [7] amounted to 1.29 %ID/g; in [8], 0.92 %ID/g; in data set [9], 0.36 %ID/g.

With `N#C[C@H](c1ccc(O)cc1)[C@@H](CCF)c1ccc(O)cc1`, the Biodistribution is recorded as 7.22 %ID/g in data set [10]; 0.99 %ID/g in data set [11]; 1.27 %ID/g in [12]; 0.31 %ID/g in data set [13]; 0.74 %ID/g in data set [14]; 0.25 %ID/g in data set [15]. The Biodistribution is 2.12 %ID/g in [16]; 4.13 %ID/g in [17]; 5.45 %ID/g in [18]; 0.75 %ID/g in [19]; 0.1 %ID/g in data set [20]; 0.62 %ID/g in data set [21]. Moreover, the Biodistribution in data set [22] is reported as 0.97 %ID/g; in [23], 0.22 %ID/g; in data set [24], 0.29 %ID/g; in [25], 0.08 %ID/g; in [26] it was 2 %ID/g; in data set [27], 0.27 %ID/g. For the same compound, the Biodistribution in data set [28] amounted to 0.93 %ID/g; in data set [29] it was 1.01 %ID/g; in [30] it was 0.89 %ID/g; in data set [31], 0.27 %ID/g; in data set [32], 3.47 %ID/g. Also, the Ratio in data set [33] came out at 0.61.
